Active and inactive are the calls of the source.
Experiments:
Aspergillus niger [1] = assay: Antifungal activity against Aspergillus niger RD6.47 at 104.2 ug/mL by microtiter plate; type: functional, organism-based
Outline: (§1)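 Reporter conidia (2×10^4 per well) were pre-grown 6 h at 37 °C in 2× CM in glass-bottom plates. An equal volume of a 2-fold dilution series (seven concentrations) was added, then 3 h at 30 °C. Medium was discarded and adherent germlings imaged. Growth inhibition was scored 0/1/2 from hyphal length.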

Aspergillus niger [2] = assay: Antifungal activity against Aspergillus niger JvD1.1 at 104.2 ug/mL by microtiter plate; type: functional, organism-based; outline: as §1
Aspergillus niger [3] = assay: Induction of GFP tagged PagsA-H2B expression in Aspergillus niger RD6.47 at 104.2 ug/mL by fluorescence microscopy; type: functional, organism-based
Outline: (§2)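 agsA promoter-GFP reporters, cytoplasmic (JvD1.1) or nuclear H2B-targeted (RD6.47). Germlings pre-grown 6 h at 37 °C in 2× CM, exposed 3 h at 30 °C to seven 2-fold dilutions. GFP levels were scored by fluorescence microscopy as 0 (basal), 1 (intermediate) or 2 (high). Controls: gpdA-H2B-GFP strain MA26.1 (positive), N402 (negative).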

Aspergillus niger [4] = assay: Induction of GFP tagged PagsA expression in Aspergillus niger JvD1.1 at 104.2 ug/mL by fluorescence microscopy; type: functional, organism-based; outline: as §2
Aspergillus niger [5] = assay: Effect on morphological changes in Aspergillus niger N402 germlings assessed as tip swelling at 5 ng/mL after 5 hrs; type: functional, organism-based
Aspergillus niger [6] = assay: Antifungal activity against Aspergillus niger JvD1.1 at 25.6 ug/mL by microtiter plate; type: functional, organism-based
Outline: (§3)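 Reporter germlings (cytoplasmic PagsA-GFP JvD1.1 or nuclear PagsA-H2B-GFP RD6.47), 2×10^4 conidia per well in 2× CM, pre-grown 6 h at 37 °C. A 2-fold dilution series (seven concentrations) was then added and plates were held 3 h at 30 °C. Adherent germlings were imaged, and growth inhibition was scored 0/1/2 from hyphal length.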

Aspergillus niger [7] = assay: Induction of gnaA gene expression in Aspergillus niger by microarray analysis relative to control; type: functional
Outline: (§4)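 A. niger N402 conidia (5×10^9) grown in 5 L fermentation medium in a bioreactor at 37 °C, pH 3, 250 rpm. Drug in distilled H2O or H2O alone added at 5 h; mycelium harvested by filtration 1 h later and frozen in liquid nitrogen. cRNA hybridized to Affymetrix A. niger GeneChips, two independent bioreactor runs per condition; normalized, ≥1.5-fold change at p 0.05 cutoff.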

Aspergillus niger [8] = assay: Induction of gfaA gene expression in Aspergillus niger by microarray analysis relative to control; type: functional; outline: as §4
Aspergillus niger [9] = assay: Induction of crhC gene expression in Aspergillus niger by microarray analysis relative to control; type: functional; outline: as §4
Aspergillus niger [10] = assay: Antifungal activity against Aspergillus niger JvD1.1 by microtiter plate; type: functional, organism-based; outline: as §3
Aspergillus niger [11] = assay: Induction of mkkA gene expression in Aspergillus niger by microarray analysis relative to control; type: functional; outline: as §4
Aspergillus niger [12] = assay: Induction of lplB gene expression in Aspergillus niger by microarray analysis relative to control; type: functional; outline: as §4
Aspergillus niger [13] = assay: Induction of GFP tagged PagsA-H2B expression in Aspergillus niger RD6.47 at 25.6 ug/mL by fluorescence microscopy; type: functional, organism-based
Outline: (§5)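 Conidia of the agsA-promoter GFP reporters (2×10^4 per well, 2× CM) germinated 6 h at 37 °C, then were exposed 3 h at 30 °C to seven 2-fold serial dilutions. GFP in adherent germlings was read by fluorescence microscopy and scored 0 (basal), 1 (intermediate) or 2 (high). Positive control was a PgpdA-H2B-GFP strain; N402 was the negative control.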

Aspergillus niger [14] = assay: Induction of hocA gene expression in Aspergillus niger by microarray analysis relative to control; type: functional; outline: as §4
Aspergillus niger [15] = assay: Effect on morphological changes in Aspergillus niger N402 germlings assessed as branching index at 50 ng/mL; type: functional
Outline: (§6)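 N402 conidia (5×10^5) were germinated 5 h at 37 °C on coverslips in 5 ml liquid MM plus 0.003% yeast extract. Compound was added (water for controls) and culture continued 1 h at 37 °C. At least 50 adherent germlings were scored microscopically as branched or unbranched; branching index = branched/(branched + unbranched).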

Aspergillus niger [16] = assay: Induction of rapA gene expression in Aspergillus niger by microarray analysis relative to control; type: functional; outline: as §4
Aspergillus niger [17] = assay: Effect on morphological changes in Aspergillus niger N402 germlings assessed as germ tube elongation and branching at 5 ug/mL after 5 hrs; type: functional, organism-based
Outline: (§7)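 Compound or water control was added, then 1 h more at 37 °C. Adherent germlings were scored by microscopy, at least 50 per sample, as branched or unbranched. Branching index = branched/total germlings.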

Aspergillus niger [18] = assay: Antifungal activity against Aspergillus niger RD6.47 by microtiter plate; type: functional, organism-based; outline: as §3
Aspergillus niger [19] = assay: Induction of GFP tagged PagsA-H2B expression in Aspergillus niger RD6.47 by fluorescence microscopy; type: functional, organism-based; outline: as §5
Aspergillus niger [20] = assay: Induction of rhoB gene expression in Aspergillus niger by microarray analysis relative to control; type: functional; outline: as §4
Aspergillus niger [21] = assay: Effect on morphological changes in Aspergillus niger N402 germlings assessed as germ tube elongation and branching at 5 ng/mL after 5 hrs; type: functional, organism-based; outline: as §7
Aspergillus niger [22] = assay: Induction of agtA gene expression in Aspergillus niger by microarray analysis relative to control; type: functional; outline: as §4
Aspergillus niger [23] = assay: Induction of gelA gene expression in Aspergillus niger by microarray analysis relative to control; type: functional; outline: as §4
Aspergillus niger [24] = assay: Effect on morphological changes in Aspergillus niger N402 germlings assessed as germ tube elongation and branching at 0.9 ug/mL after 5 hrs; type: functional, organism-based; outline: as §7
Aspergillus niger [25] = assay: Effect on morphological changes in Aspergillus niger N402 germlings assessed as increase in germ tube; type: functional, organism-based
Outline: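 Bioreactor: 5×10^9 N402 conidia in 5 l fermentation medium, pH 3 controlled, 37 °C, 250 rpm. Compound in water (or water alone) added at 5 h, then 1 h further cultivation. At least 200 germlings per run were counted for germ tubes per germling and subapical branches. Mean ± S.D. from two independent runs.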

Aspergillus niger [26] = assay: Induction of dppA gene expression in Aspergillus niger by microarray analysis relative to control; type: functional; outline: as §4
Aspergillus niger [27] = assay: Upregulation of Rho2-GTPase gene expression in Aspergillus niger relative to control; type: functional, organism-based
Outline: (§8)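 N402 conidia (5×10^9) were grown in 5 l fermentation medium, pH 3, 37 °C, 250 rpm in a bioreactor. After 5 h compound was added (water for controls); mycelium was harvested 1 h later. RNA was hybridized to A. niger Affymetrix GeneChips from two independent bioreactor runs. Genes with ≥1.5-fold change at p < 0.05 after normalization were counted as differentially expressed.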

Aspergillus niger [28] = assay: Induction of dfgC gene expression in Aspergillus niger by microarray analysis relative to control; type: functional; outline: as §4
Aspergillus niger [29] = assay: Induction of GFP tagged PagsA expression in Aspergillus niger JvD1.1 by fluorescence microscopy; type: functional, organism-based; outline: as §5
Aspergillus niger [30] = assay: Effect on morphological changes in Aspergillus niger N402 germlings assessed as tip swelling at 5 ug/mL after 5 hrs; type: functional, organism-based
Aspergillus niger [31] = assay: Upregulation of agtA gene expression in Aspergillus niger relative to control; type: functional, organism-based; outline: as §8
Aspergillus niger [32] = assay: Induction of srgA gene expression in Aspergillus niger by microarray analysis relative to control; type: functional; outline: as §4
Aspergillus niger [33] = assay: Induction of gfaB gene expression in Aspergillus niger by microarray analysis relative to control; type: functional; outline: as §4
Aspergillus niger [34] = assay: Induction of bgtB gene expression in Aspergillus niger by microarray analysis relative to control; type: functional; outline: as §4
Aspergillus niger [35] = assay: Induction of dpmA gene expression in Aspergillus niger by microarray analysis relative to control; type: functional; outline: as §4
Aspergillus niger [36] = assay: Effect on morphological changes in Aspergillus niger N402 germlings assessed as tip swelling at 0.9 ug/mL after 5 hrs; type: functional, organism-based
Aspergillus niger [37] = assay: Induction of ugpA gene expression in Aspergillus niger by microarray analysis relative to control; type: functional; outline: as §4
Aspergillus niger [38] = assay: Induction of crhB gene expression in Aspergillus niger by microarray analysis relative to control; type: functional; outline: as §4
Aspergillus niger [39] = assay: Effect on morphological changes in Aspergillus niger RD6.47 assessed as tip swelling; type: functional, organism-based
Aspergillus niger [40] = assay: Antifungal activity against Aspergillus niger RD6.47 at 25.6 ug/mL by microtiter plate; type: functional, organism-based; outline: as §3
Aspergillus niger [41] = assay: Effect on increase sub apical branching in Aspergillus niger N402 germlings assessed as branching index at 5 ng/mL after 5 hrs; type: functional; outline: as §6
Aspergillus niger [42] = assay: Induction of GFP tagged PagsA expression in Aspergillus niger JvD1.1 at 25.6 ug/mL by fluorescence microscopy; type: functional, organism-based; outline: as §5
Aspergillus niger [43] = assay: Induction of chsB gene expression in Aspergillus niger by microarray analysis relative to control; type: functional; outline: as §4
Aspergillus niger [44] = assay: Induction of agsA expression in Aspergillus niger N402 germlings; type: functional, organism-based
Outline: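 RNA from 1 h-treated N402 bioreactor germlings (5 h pre-growth, FM pH 3, 37 °C) was hybridised to A. niger Affymetrix arrays, biological duplicate. Data were normalised; differential expression was taken as at least 1.5-fold change with p cutoff 0.05. Northern blots on the same RNA were used for validation.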

Aspergillus niger [45] = assay: Effect on morphological changes in Aspergillus niger JvD1.1 assessed as tip swelling; type: functional, organism-based
Aspergillus niger [46] = assay: Induction of pgmB gene expression in Aspergillus niger by microarray analysis relative to control; type: functional; outline: as §4
Aspergillus niger [47] = assay: Induction of crhD gene expression in Aspergillus niger by microarray analysis relative to control; type: functional; outline: as §4
Aspergillus niger [48] = assay: Effect on increase sub apical branching in Aspergillus niger N402 germlings assessed as branching index at 5 ug/mL after 5 hrs; type: functional; outline: as §7
Aspergillus niger [49] = assay: Effect on morphological changes in Aspergillus niger N402 germlings assessed as branching index at 50 ug/mL; type: functional

N#Cc1c[nH]cc1-c1cccc2c1OC(F)(F)O2
Activity (Aspergillus niger [1]): Active | Activity (Aspergillus niger [2]): Active | Activity (Aspergillus niger [3]): Active | Activity (Aspergillus niger [4]): Active

CC[C@H](C)C[C@H](C)CCCCCCCCC(=O)N[C@H]1C[C@@H](O)[C@@H](NCCN)NC(=O)[C@@H]2[C@@H](O)CCN2C(=O)[C@H]([C@H](O)CCN)NC(=O)[C@H]([C@H](O)[C@@H](O)c2ccc(O)cc2)NC(=O)[C@@H]2C[C@@H](O)CN2C(=O)[C@H]([C@@H](C)O)NC1=O [CASPOFUNGIN]
Activity (Aspergillus niger [5]): Active | Activity (Aspergillus niger [6]): Active | fold change (FC) (Aspergillus niger [7]): 3.18 | fold change (FC) (Aspergillus niger [8]): 2.32 | fold change (FC) (Aspergillus niger [9]): 2.03 | Activity (Aspergillus niger [10]): Active | fold change (FC) (Aspergillus niger [11]): 2.03 | fold change (FC) (Aspergillus niger [12]): 1.77 | Activity (Aspergillus niger [13]): Active | fold change (FC) (Aspergillus niger [14]): 2.03 | Activity (Aspergillus niger [15]): 43.7% | fold change (FC) (Aspergillus niger [16]): 2.16 | Activity (Aspergillus niger [17]): Active | Activity (Aspergillus niger [18]): Active | Activity (Aspergillus niger [19]): Active | fold change (FC) (Aspergillus niger [20]): 2.32 | Activity (Aspergillus niger [21]): Active | fold change (FC) (Aspergillus niger [22]): 2.1 | fold change (FC) (Aspergillus niger [23]): 3.05 | Activity (Aspergillus niger [24]): Active | Activity (Aspergillus niger [25]): Active | fold change (FC) (Aspergillus niger [26]): 2.62 | Activity (Aspergillus niger [27]): Active | fold change (FC) (Aspergillus niger [28]): 2.4 | Activity (Aspergillus niger [29]): Active | Activity (Aspergillus niger [30]): Active | Activity (Aspergillus niger [31]): Active | fold change (FC) (Aspergillus niger [32]): 2.51 | fold change (FC) (Aspergillus niger [33]): 7.98 | fold change (FC) (Aspergillus niger [34]): 1.77 | fold change (FC) (Aspergillus niger [35]): 1.85 | Activity (Aspergillus niger [36]): Active | fold change (FC) (Aspergillus niger [37]): 1.64 | fold change (FC) (Aspergillus niger [38]): 2.58 | Activity (Aspergillus niger [39]): Active | Activity (Aspergillus niger [40]): Active | Activity (Aspergillus niger [41]): 34.5% | Activity (Aspergillus niger [42]): Active | fold change (FC) (Aspergillus niger [43]): 3.08 | Activity (Aspergillus niger [44]): Active | Activity (Aspergillus niger [45]): Active | fold change (FC) (Aspergillus niger [46]): 1.95

CC(Cc1ccc(C(C)(C)C)cc1)CN1C[C@@H](C)O[C@@H](C)C1 (stereo partly specified) [FENPROPIMORPH]
fold change (FC) (Aspergillus niger [47]): 1.51 | Activity (Aspergillus niger [5]): Active | Activity (Aspergillus niger [1]): Active | Activity (Aspergillus niger [48]): 33% | Activity (Aspergillus niger [49]): 30.5% | Activity (Aspergillus niger [2]): Active | Activity (Aspergillus niger [3]): Active | Activity (Aspergillus niger [17]): Active | Activity (Aspergillus niger [21]): Active | Activity (Aspergillus niger [24]): Active | Activity (Aspergillus niger [25]): Active | Activity (Aspergillus niger [30]): Active | Activity (Aspergillus niger [36]): Active | Activity (Aspergillus niger [4]): Active | Activity (Aspergillus niger [44]): Active

— ChEMBL document CHEMBL1156509, “Survival in the presence of antifungals: genome-wide expression profiling of Aspergillus niger in response to sublethal concentrations of caspofungin and fenpropimorph” (2007)
